Bioassay records (PubChem)
Most compounds without a hit are left out; they make up all but 4.9% or so of the library.
STAT1 blocker – STAT1 signaling inhibitors, primary screen, cell-based, HTS, luciferase reporter; NIH 3T3 STAT1-luciferase reporter, IFN-gamma, luminescence; inhibition, % at 5.5 µM; 200,000 compounds, 0.35% hits; AID 920, 2007;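 active = inhibition above a set limit, the mean inhibition across all tested compounds plus 3 SD, cut at about 34% in these data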;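 also: 0% = IFN-gamma with DMSO and 100% = IFN-gamma with 300 µM nifuroxazide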
NF-kB neuron act – activators of NF-kB expression in neurons, primary screen, cell-based, HTS. human neuronal cells, NF-kB reporter expression; hits give high values. fold change at 12.5 µM. 190,000 compounds, 1.6% hits; in the data active = fold change above about 3.3
STAT1 act-1 – STAT1 signaling activators, primary screen, cell-based, HTS, luciferase reporter. activation (% of control), % at 5.5 µM. 200,000 compounds, 2.6% hits. NIH 3T3 STAT1-luciferase reporter, IFN-gamma, luminescence; 100% = IFN-gamma alone, no compound;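 active = activation above the screen-wide mean activation plus 3 SD, cut at about 130% in these data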;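 also: raw ratio to IFN-gamma control signal so 100% means no change and 0% no light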
APP 5'UTR act – activators of APP 5'UTR luciferase reporter, primary screen, SH-SY5Y cells. SH-SY5Y APP 5'UTR luciferase reporter, luminescence; zero percent = DMSO vehicle wells. activation, % at 2 µM. 190,000 compounds, 1% hits. AID 1276, 2008;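 active = activation above a set limit, based on mean plus 3 SD of controls, cut at about 140% in these data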
STAT3 act-1 – IL-6 driven STAT3 reporter potentiators, primary screen, U3A cells, luciferase, luminescence, MLSCN library; IL-6 STAT3-luciferase reporter; 100% = signal with IL-6 EC80 alone; activation (% of control), % at 5.6 µM; 190,000 compounds, 0.91% hits; AID 871, 2007;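 active = activation above the screen-wide mean of compound activation plus 3 SD, cut at about 130% in these data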;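 also: 0% = background luminescence of wells with medium and substrate only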
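Test system: human U3A cells carrying STAT3-luciferase construct; control set: IL-6-only wells as 100% reference; timing: compound pre-incubation 1 h before IL-6, then 6 h stimulation at 37 °C; also added: IL-6 stimulus at 33 ng/mL final; evaluation: % activation versus median of IL-6-stimulated wells; detection: reporter luminescence signal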
STAT3 inh – IL-6 driven STAT3 reporter inhibitors, primary screen, U3A cells, luciferase, luminescence, MLSCN library | AID 862, 2007 | IL-6 STAT3-luciferase reporter; host cell line lacks STAT1 | 190,000 compounds, 0.89% hits | inhibition, % at 5.5 µM;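 active = inhibition above the mean inhibition across all screened compounds plus 3 SD, cut at about 44% in these data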;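 also: 0% = DMSO only wells and 100% = 100 µM nifuroxazide control wells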
STAT3 act-2 – STAT3 reporter potentiators, retest of hits, confirmation, U3A cells, luciferase, luminescence | shares compounds with STAT3 act-1 | IL-6 potentiation; U3A cells lack STAT1; 100 means same as IL-6 alone | potentiation (% of control), % at 5.7 µM | 1,200 compounds, 64% hits;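 active = percent activation of the STAT3 luciferase reporter above a set limit taken from the earlier primary screen, cut at about 130% in these data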;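 also: 0% = background signal of medium plus substrate and 100% = median of IL-6 with DMSO wells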
NFkB act STAT3ct – NF-kB reporter activators in human cells, counter-screen for STAT3 activator project. shares compounds with STAT3 act-1. NF-kappaB reporter activation. activation (% of control), % at 5.7 µM. 1,200 compounds, 11% hits. AID 1309, 2008; in the data active = activation above about 120%;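 also: reporter induced by TNF-alpha stimulation; 100% = median of stimulated DMSO wells and 0% = no signal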
STAT1 act-2 – STAT1 reporter activators, IFN-gamma induced, counter-screen for STAT3 activator project, cell-based, NIH 3T3, luciferase luminescence. 1,200 compounds, 13% hits. AID 1318, 2008. activation (% of control), % at 5.7 µM. shares compounds with STAT3 act-1. NIH 3T3 STAT1-luciferase reporter;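 active = activation above the solvent-only control well mean plus 3 SD, set per screening run, cut at about 120% in these data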;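 also: 100% = IFN-gamma with DMSO median signal so 100% means no change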
An asterisk follows results filed as active.

For CCCCCCC(=O)Nc1nc(C)c(-c2csc(Nc3ccc(Cl)cc3)n2)s1 the results were STAT1 blocker 20, NF-kB neuron act 1, STAT1 act-1 81, APP 5'UTR act 10, STAT3 act-1 136*, STAT3 inh -35, STAT3 act-2 126, NFkB act STAT3ct 108 and STAT1 act-2 94.
Screening CCCCn1c2ccccc2c2nnc(SCC(=O)NC3=NN=C(c4ccccc4)CS3)nc21 returned STAT1 blocker 2, NF-kB neuron act 1.2, STAT1 act-1 98, APP 5'UTR act -6, STAT3 act-1 136*, STAT3 inh -50, STAT3 act-2 107, NFkB act STAT3ct 110 and STAT1 act-2 118.
CCN(CC)S(=O)(=O)c1ccc(NC(=O)COC(=O)c2ccc(NC(=O)CC#N)cc2)cc1 was read as STAT1 blocker 2, NF-kB neuron act 1.3, STAT1 act-1 97, APP 5'UTR act -11, STAT3 act-1 97 and STAT3 inh 9.
`COc1ccc(NC(=O)Cc2c(Sc3ccccc3)c3ccccc3n2C)cc1` gave STAT1 blocker 8, NF-kB neuron act 1.6, STAT1 act-1 93, APP 5'UTR act 2, STAT3 act-1 109 and STAT3 inh -10.
`Nc1cc(S(=O)(=O)N2CCCCC2)ccc1Oc1ccc(Cl)cc1` gave STAT1 blocker 10, NF-kB neuron act 0.83, STAT1 act-1 88, APP 5'UTR act -7, STAT3 act-1 105 and STAT3 inh -1.
`CC(C)(C)C(=O)Nc1cccc(-c2nc3ccccc3c(=O)o2)c1` gave STAT1 blocker 26, NF-kB neuron act 1.5, STAT1 act-1 76, APP 5'UTR act 6, STAT3 act-1 74 and STAT3 inh 33.
For O=C1c2ccccc2C(=O)N1OCc1ccccc1 the results were STAT1 blocker -10, NF-kB neuron act 1.1, STAT1 act-1 109, APP 5'UTR act 14, STAT3 act-1 137*, STAT3 inh -40, STAT3 act-2 114, NFkB act STAT3ct 103 and STAT1 act-2 105.
`COc1ccc(C=O)cc1Cn1c(C)cc(C)c(C#N)c1=O` gave STAT1 blocker 3, NF-kB neuron act 0.86, STAT1 act-1 97, APP 5'UTR act -17, STAT3 act-1 98 and STAT3 inh 13.
Screening O=C(CCc1nnc(Cc2ccc3c(c2)OCO3)o1)NCc1nc2ccccc2s1 returned STAT1 blocker -12, NF-kB neuron act 0.95, STAT1 act-1 111, APP 5'UTR act 12, STAT3 act-1 149*, STAT3 inh -49, STAT3 act-2 142*, NFkB act STAT3ct 105 and STAT1 act-2 93.
Screening COC(=O)/C=C/c1oc2ccccc2c1C returned STAT1 blocker -13, NF-kB neuron act 1.3, STAT1 act-1 111, APP 5'UTR act 3, STAT3 act-1 119 and STAT3 inh -20.
Clc1ccc(Nc2nc(-c3cccnc3)cs2)cc1 was read as STAT1 blocker -18, NF-kB neuron act 1.9, STAT1 act-1 116, APP 5'UTR act 47, STAT3 act-1 192*, STAT3 inh -104, STAT3 act-2 179*, NFkB act STAT3ct 122* and STAT1 act-2 139*.
